Test results reported in ChEMBL document CHEMBL1126762, “Synthesis and anaerobic activity of novel 1-carba-1-dethiacephalosporins” (J Med Chem, 1993).
≈ marks a conversion by molar mass, not a printed value.

Tests used:
[1] = test system: Peptostreptococcus anaerobius; assay: Antibacterial activity against anaerobic Peptostreptococcus anaerobius 1451; type: functional
Outline: (§1)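 MIC by agar dilution following the NCCLS M11-A2 (2nd ed.) procedure for antimicrobial testing of anaerobic bacteria.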

[2] = Antibacterial activity against anaerobic Fusobacterium symbiosum 1470; type: functional, fusobacterium symbosium; outline: as §1
[3] = test system: Prevotella melaninogenica; assay: Antibacterial activity against anaerobic Bacteroides melaninogenicus 2736; type: functional; outline: as §1
[4] = Antibacterial activity against anaerobic Eubacterium aerofaciens 1235; type: functional; details: Collinsella aerofaciens; outline: as §1
Phocaeicola vulgatus = assay: Antibacterial activity against anaerobic Bacteroides vulgatus 1211; type: functional; outline: as §1
[5] = test system: Fusobacterium necrophorum; assay: Antibacterial activity against anaerobic Fusobacterium necrophorum 6054A; type: functional; outline: as §1
Klebsiella aerogenes = assay: Antibacterial activity against aerobic Enterobacter aerogenes C32; type: functional
Outline: (§2)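 MIC by agar dilution following the NCCLS M7-A2 (2nd ed.) procedure for bacteria that grow aerobically.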

Klebsiella pneumoniae = assay: Antibacterial activity against aerobic Klebsiella pneumoniae X26; type: functional; outline: as §2
Clostridium perfringens = assay: Antibacterial activity against anaerobic Clostridium perfringens 81; type: functional
Outline: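 Agar dilution MIC following NCCLS document M11-A2 (Vol. 10, no. 15), the method for antimicrobial testing of anaerobic bacteria; value reported as minimum inhibitory concentration.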

Bacteroides fragilis [6] = assay: Antibacterial activity against anaerobic Bacteroides fragilis 111; type: functional; outline: as §1
Clostridium septicum = assay: Antibacterial activity against anaerobic Clostridium septicum 1128; type: functional; outline: as §1
Eikenella corrodens = assay: Antibacterial activity against anaerobic Bacteroides corrodens 1874; type: functional; outline: as §1
Cutibacterium acnes = assay: Antibacterial activity against anaerobic Propionibacterium acnes 79; type: functional; outline: as §1
Escherichia coli = assay: Antibacterial activity against aerobic Escherichia coli EC14; type: functional; outline: as §2
Anaerococcus prevotii = assay: Antibacterial activity against anaerobic Peptococcus prevoti 1281; type: functional; outline: as §1
[7] = test system: Prevotella melaninogenica; assay: Antibacterial activity against anaerobic Bacteroides melaninogenicus 1856/28; type: functional; outline: as §1
Staphylococcus aureus = assay: Antibacterial activity against aerobic Staphylococcus aureus X1.1 strain; type: functional; outline: as §2
Clostridioides difficile = assay: Antibacterial activity against anaerobic Clostridium difficile 2994 strain; type: functional; outline: as §1
Pseudomonas aeruginosa = assay: Antibacterial activity against aerobic Pseudomonas aeruginosa X239 strain; type: functional; outline: as §2
Bacteroides fragilis [8] = assay: Antibacterial activity against anaerobic Bacteroides fragilis 1877; type: functional; outline: as §1
[9] = test system: Bacteroides thetaiotaomicron; assay: Antibacterial activity against anaerobic Bacteroides thetaiotaomicron 1438; type: functional; outline: as §1
Bacteroides fragilis [10] = assay: Antibacterial activity against anaerobic Bacteroides fragilis 1936B; type: functional; outline: as §1
[11] = test system: Staphylococcus epidermidis; assay: Antibacterial activity against aerobic Staphylococcus epidermidis 222; type: functional; outline: as §2
Haemophilus influenzae = assay: Antibacterial activity against aerobic Haemophilus influenzae RES 76; type: functional; outline: as §2
[12] = Antibacterial activity against anaerobic Peptococcus asaccharolyticus 1302; type: functional; details: Peptoniphilus asaccharolyticus; outline: as §1
Streptococcus pneumoniae = assay: Antibacterial activity against aerobic Streptococcus pneumoniae PARK; type: functional; outline: as §2
[13] = Antibacterial activity against anaerobic Peptostreptococcus intermedius 1264; type: functional; outline: as §1

Structure (SMILES)	MIC [1]	MIC [2]	MIC [3]	MIC [4]	MIC (Phocaeicola vulgatus)	MIC [5]	MIC (Klebsiella aerogenes)	MIC (Klebsiella pneumoniae)	MIC (Clostridium perfringens)	MIC (Bacteroides fragilis [6])	MIC (Clostridium septicum)	MIC (Eikenella corrodens)	MIC (Cutibacterium acnes)	MIC (Escherichia coli)	MIC (Anaerococcus prevotii)	MIC [7]	MIC (Staphylococcus aureus)	MIC (Clostridioides difficile)	MIC (Pseudomonas aeruginosa)	MIC (Bacteroides fragilis [8])	further results
CO/N=C(\C(=O)N[C@@H]1C(=O)N2C(C(=O)O)=C(Sc3ncc(C(F)(F)F)s3)CC[C@H]12)c1csc(N)n1	0.5 µg/mL (≈ 0.911 µM)	2 µg/mL (≈ 3.65 µM)	32 µg/mL (≈ 58.3 µM)	16 µg/mL (≈ 29.2 µM)	8 µg/mL (≈ 14.6 µM)	0.25 µg/mL (≈ 0.456 µM)	0.5 µg/mL (≈ 0.911 µM)	0.03 µg/mL (≈ 0.0547 µM)	0.06 µg/mL (≈ 0.109 µM)	128 µg/mL (≈ 233 µM)	0.5 µg/mL (≈ 0.911 µM)	128 µg/mL (≈ 233 µM)	0.008 µg/mL (≈ 0.0146 µM)	0.25 µg/mL (≈ 0.456 µM)	0.5 µg/mL (≈ 0.911 µM)	0.125 µg/mL (≈ 0.228 µM)	0.25 µg/mL (≈ 0.456 µM)	0.06 µg/mL (≈ 0.109 µM)	128 µg/mL (≈ 233 µM)	4 µg/mL (≈ 7.29 µM)	MIC [9]: 4 µg/mL (≈ 7.29 µM); MIC (Bacteroides fragilis [10]): 128 µg/mL (≈ 233 µM); MIC [11]: 1 µg/mL (≈ 1.82 µM); MIC (Haemophilus influenzae): 0.06 µg/mL (≈ 0.109 µM); MIC [12]: 0.125 µg/mL (≈ 0.228 µM); MIC (Streptococcus pneumoniae): 0.008 µg/mL (≈ 0.0146 µM); MIC [13]: 0.015 µg/mL (≈ 0.0273 µM)
CO/N=C(\C(=O)N[C@@H]1C(=O)N2C(C(=O)O)=C(Sc3ncc([N+](=O)[O-])s3)CC[C@H]12)c1csc(N)n1	≤ 0.5 µg/mL	1 µg/mL (≈ 1.9 µM)	4 µg/mL (≈ 7.61 µM)	8 µg/mL (≈ 15.2 µM)	2 µg/mL (≈ 3.81 µM)	≤ 0.5 µg/mL	2 µg/mL (≈ 3.81 µM)	0.125 µg/mL (≈ 0.238 µM)	2 µg/mL (≈ 3.81 µM)	8 µg/mL (≈ 15.2 µM)	≤ 0.5 µg/mL	8 µg/mL (≈ 15.2 µM)	≤ 0.5 µg/mL	0.5 µg/mL (≈ 0.951 µM)	≤ 0.5 µg/mL	4 µg/mL (≈ 7.61 µM)	0.125 µg/mL (≈ 0.238 µM)	2 µg/mL (≈ 3.81 µM)	> 128 µg/mL	2 µg/mL (≈ 3.81 µM)	MIC [9]: ≤ 0.5 µg/mL; MIC (Bacteroides fragilis [10]): 4 µg/mL (≈ 7.61 µM); MIC [11]: 0.5 µg/mL (≈ 0.951 µM); MIC (Haemophilus influenzae): 0.06 µg/mL (≈ 0.114 µM); MIC [12]: ≤ 0.5 µg/mL; MIC (Streptococcus pneumoniae): 0.008 µg/mL (≈ 0.0152 µM); MIC [13]: ≤ 0.5 µg/mL
CO/N=C(\C(=O)N[C@@H]1C(=O)N2C(C(=O)O)=C(Sc3ncc(S(C)(=O)=O)s3)CC[C@H]12)c1csc(N)n1	0.5 µg/mL (≈ 0.895 µM)	8 µg/mL (≈ 14.3 µM)	32 µg/mL (≈ 57.3 µM)	32 µg/mL (≈ 57.3 µM)	16 µg/mL (≈ 28.6 µM)	0.008 µg/mL (≈ 0.0143 µM)	0.25 µg/mL (≈ 0.448 µM)	0.03 µg/mL (≈ 0.0537 µM)	0.25 µg/mL (≈ 0.448 µM)	> 128 µg/mL	16 µg/mL (≈ 28.6 µM)	> 128 µg/mL	0.03 µg/mL (≈ 0.0537 µM)	0.06 µg/mL (≈ 0.107 µM)	0.25 µg/mL (≈ 0.448 µM)	0.125 µg/mL (≈ 0.224 µM)	0.25 µg/mL (≈ 0.448 µM)	0.125 µg/mL (≈ 0.224 µM)	> 128 µg/mL	32 µg/mL (≈ 57.3 µM)	MIC [9]: 2 µg/mL (≈ 3.58 µM); MIC (Bacteroides fragilis [10]): > 128 µg/mL; MIC [11]: 1 µg/mL (≈ 1.79 µM); MIC (Haemophilus influenzae): 0.015 µg/mL (≈ 0.0269 µM); MIC [12]: 0.25 µg/mL (≈ 0.448 µM); MIC (Streptococcus pneumoniae): 0.008 µg/mL (≈ 0.0143 µM); MIC [13]: 0.03 µg/mL (≈ 0.0537 µM)
